Measured values taken from ChEMBL document CHEMBL3817733, “Discovery of a novel small molecule agonist scaffold for the APJ receptor” (Bioorg Med Chem, 2016).
The source made the active and inactive calls. No cut-off for these calls is given here.

Legend:
Apelin receptor [1] = target: T1, Apelin receptor (Homo sapiens, UniProt P35414); test: Agonist activity at human APJ receptor expressed in cells c-expressing Galphaq16 assessed as calcium mobilization by FLIPR assay; assay type: functional, cell-based
T1 sequence (P35414 whole entry): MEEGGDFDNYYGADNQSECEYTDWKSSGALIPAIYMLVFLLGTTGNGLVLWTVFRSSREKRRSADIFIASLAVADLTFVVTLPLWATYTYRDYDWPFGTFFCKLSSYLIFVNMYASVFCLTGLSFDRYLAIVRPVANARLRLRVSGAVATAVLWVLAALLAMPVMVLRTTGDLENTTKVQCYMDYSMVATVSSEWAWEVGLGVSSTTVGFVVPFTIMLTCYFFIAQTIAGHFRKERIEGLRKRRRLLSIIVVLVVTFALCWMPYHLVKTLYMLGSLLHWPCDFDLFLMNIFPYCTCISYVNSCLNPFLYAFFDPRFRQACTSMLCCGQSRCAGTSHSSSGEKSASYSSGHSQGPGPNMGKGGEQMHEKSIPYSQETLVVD
Method in brief: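 Human APJ-Gαq16 stable cells lifted non-enzymatically, plated 30,000/well, grown 24 h at 37 C to confluence. Loaded with Calcium 5 dye in HBSS with 20 mM HEPES, 1% BSA, 10 µM probenecid, 1 h at 37 C. FLIPR Tetra read ~17 sec baseline, then added agonist at 10x; pyr-apelin-13 as reference.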

Apelin receptor [2] = target: T1, Apelin receptor; test: Displacement of [125I]-apelin13 from human APJ receptor expressed in CHOK1 cell membranes after 2 hrs by scintillation counting; design: species or system CHO-K1
[3] = target: Neurotensin receptor type 1 (Rattus norvegicus) (UniProt P20789); test: Agonist activity at rat NTS1 receptor expressed in CHOK1 cells assessed as calcium mobilization by FLIPR assay; assay type: functional, cell-based; settings: CHO-K1
Neurotensin receptor type 1 (Rattus norvegicus), sequence (P20789 whole entry): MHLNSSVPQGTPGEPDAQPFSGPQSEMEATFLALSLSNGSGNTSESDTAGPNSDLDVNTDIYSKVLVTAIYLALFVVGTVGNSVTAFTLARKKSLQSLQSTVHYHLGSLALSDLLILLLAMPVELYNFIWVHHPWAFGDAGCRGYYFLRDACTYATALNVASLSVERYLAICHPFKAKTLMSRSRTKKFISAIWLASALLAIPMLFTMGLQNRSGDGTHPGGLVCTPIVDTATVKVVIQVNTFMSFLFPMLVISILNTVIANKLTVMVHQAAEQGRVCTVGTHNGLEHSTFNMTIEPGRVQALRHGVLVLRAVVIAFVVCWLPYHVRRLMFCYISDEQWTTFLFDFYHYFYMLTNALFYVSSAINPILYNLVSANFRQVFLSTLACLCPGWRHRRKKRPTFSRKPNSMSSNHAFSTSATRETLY

[4] = target: T2, Neurotensin receptor type 2 (Rattus norvegicus, UniProt Q63384); test: (§1) Partial agonist activity at rat NTS2 receptor expressed in CHOK1 cells assessed as calcium mobilization by FLIPR assay; assay type: functional, cell-based, CHO-K1
T2 sequence (Q63384 whole entry): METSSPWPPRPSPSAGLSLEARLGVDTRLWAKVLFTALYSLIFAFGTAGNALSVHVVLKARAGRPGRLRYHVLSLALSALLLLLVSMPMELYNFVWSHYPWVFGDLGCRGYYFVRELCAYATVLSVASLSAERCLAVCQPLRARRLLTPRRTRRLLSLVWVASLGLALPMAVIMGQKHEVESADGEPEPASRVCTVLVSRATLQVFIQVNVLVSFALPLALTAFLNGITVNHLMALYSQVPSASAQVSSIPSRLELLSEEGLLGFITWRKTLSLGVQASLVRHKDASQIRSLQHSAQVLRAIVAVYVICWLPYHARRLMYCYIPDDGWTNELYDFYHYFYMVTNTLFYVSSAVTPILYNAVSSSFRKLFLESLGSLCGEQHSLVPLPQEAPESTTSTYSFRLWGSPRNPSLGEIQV

[5] = target: T3, Neurotensin receptor type 2 (Rattus norvegicus) (UniProt Q63384); test: as §1; assay type: functional, cell-based; settings: CHO-K1
T3 sequence (whole entry): T2 sequence (Q63384 whole entry)

[6] = target: Neurotensin receptor type 1 (Rattus norvegicus) (UniProt P20789); test: Antagonist activity against rat NTS1 receptor expressed in CHOK1 cells assessed as calcium mobilization by FLIPR assay; assay type: functional, cell-based; settings: CHO-K1

SMILES | EC50 (Apelin receptor [1]) [µM] | further results
COc1cccc(OC)c1-c1cc(C(=O)N[C@H](C(=O)O)c2ccccc2)nn1-c1ccc(F)cc1 | > 30 | –
COc1cccc(OC)c1-c1cc(C(=O)N[C@@H](Cc2ccccc2)C(=O)O)nn1-c1ccc(F)cc1 | > 30 | –
COc1cccc(OC)c1-c1cc(C(=O)N[C@@H](CC(C)C)C(=O)O)nn1-c1ccc(F)cc1 | > 30 | –
COc1cccc(OC)c1-c1cc(C(=O)N[C@@H](CCc2ccccc2)CC(=O)O)nn1-c1ccc(F)cc1 | 3 | Ki (Apelin receptor [2]): 3 µM
COc1cccc(OC)c1-c1cc(C(=O)NCC2CCCCC2)nn1-c1ccc(F)cc1 | > 30 | –
O=C(N[C@H](C(=O)O)C1CCCCC1)c1cc(-c2c(O)cccc2O)n(-c2ccc(F)cc2)n1 | > 30 | –
COc1cccc(OC)c1-c1cc(C(=O)N[C@H](CC(=O)O)CC(C)C)nn1-c1ccc(F)cc1 | 9.4 | Ki (Apelin receptor [2]): 0.6 µM
COc1cccc(OC)c1-c1cc(C(=O)N[C@H]2CC[C@H](C(=O)O)CC2)nn1-c1ccc(F)cc1 | > 30 | –
COc1cccc(OC)c1-c1cc(C(=O)N[C@@H](CCC(N)=O)C(=O)O)nn1-c1ccc(F)cc1 | > 30 | –
COc1cccc(OC)c1-c1cc(C(=O)N[C@@H](C(=O)O)C2CCCCC2)nn1-c1ccc(F)cc1 | > 30 | –
Cc1cc(C(=O)N[C@H](C(=O)O)C2CCCCC2)nn1-c1ccc(F)cc1 | > 30 | –
COc1cccc(OC)c1-c1cc(C(=O)N[C@@H](CCC2CCCCC2)CC(=O)O)nn1-c1ccc(F)cc1 | – | Activity [3]: inactive; EC50 [4]: 3.41 µM; Emax [5]: 23%; Activity [6]: inactive
COc1cccc(OC)c1-c1cc(C(=O)N[C@H](C(=O)NCc2ccccc2)C2CCCCC2)nn1-c1ccc(F)cc1 | > 30 | –
COc1cccc(OC)c1-c1cc(C(=O)N[C@@H](CCCCN)C(=O)O)nn1-c1ccc(F)cc1 | > 30 | –
COC(=O)CNC(=O)[C@@H](NC(=O)c1cc(-c2c(OC)cccc2OC)n(-c2ccc(F)cc2)n1)C1CCCCC1 | > 30 | –
COc1cccc(OC)c1-c1cc(C(=O)NC2(C(=O)O)C3CC4CC(C3)CC2C4)nn1-c1ccc(F)cc1 (configuration not stated) | > 30 | –
COc1cccc(OC)c1-c1cc(C(=O)N[C@H](C(=O)N(C)C)C2CCCCC2)nn1-c1ccc(F)cc1 | > 30 | –
COc1cccc(OC)c1-c1cc(C(=O)N[C@H](C(=O)O)C(C)C)nn1-c1ccc(F)cc1 | > 30 | –
COc1cccc(OC)c1-c1cc(C(=O)N[C@H](C(=O)NCC(=O)O)C2CCCCC2)nn1-c1ccc(F)cc1 | > 30 | –
O=C(N[C@H](C(=O)O)C1CCCCC1)c1cc(-c2ccccc2)n(-c2ccc(F)cc2)n1 | > 30 | –
COc1cccc(O)c1-c1cc(C(=O)N[C@H](C(=O)O)C2CCCCC2)nn1-c1ccc(F)cc1 | > 30 | –
COc1cccc(OC)c1-c1cc(C(=O)N[C@@H](CCCCNC(=O)OC(C)(C)C)C(=O)O)nn1-c1ccc(F)cc1 | > 30 | –
COc1cccc(OC)c1-c1cc(C(=O)N[C@H](C(N)=O)C2CCCCC2)nn1-c1ccc(F)cc1 | > 30 | –
COc1cccc(OC)c1-c1cc(C(=O)N2CC[C@H](C(=O)O)C2)nn1-c1ccc(F)cc1 | > 30 | –
COc1cccc(OC)c1-c1cc(C(=O)N[C@H](C(=O)NO)C2CCCCC2)nn1-c1ccc(F)cc1 | > 30 | –
COc1cccc(OC)c1-c1cc(C(=O)NC2(C(=O)O)CCCCC2)nn1-c1ccc(F)cc1 | > 30 | –
COC(=O)[C@@H](NC(=O)c1cc(-c2c(OC)cccc2OC)n(-c2ccc(F)cc2)n1)C1CCCCC1 | > 30 | –
COc1cccc(OC)c1-c1cc(C(=O)Nc2ccccc2C(=O)O)nn1-c1ccc(F)cc1 | > 30 | –
COc1cccc(OC)c1-c1cc(C(=O)NC(CC(=O)O)C2CCCCC2)nn1-c1ccc(F)cc1 (single isomer, unassigned) | – | Activity [3]: inactive; Emax [5]: 57%; Activity [6]: inactive
COc1cccc(OC)c1-c1cc(C(=O)N[C@H](C(=O)O)C2CCCCC2)n(-c2ccc(F)cc2)n1 | > 30 | –
